According to PMC8941156 (Heliyon, 2022):

Columns and labels:
[1] = Stability of rubraxanthone in mice plasma; assay type: in vitro ADME; details: for freeze–thaw stability, % diff: mice plasma, three freeze–thaw rounds
Method in brief: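 Blank mouse plasma was spiked at medium and high QC levels, extracted by acetonitrile precipitation with α-mangostin internal standard, and quantified by UHPLC-DAD at 243 nm. For freeze–thaw, four replicate samples per level went through three cycles. Post-preparative and plasma stability came from eight replicates per level. Results are given as % difference.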

[2] = Single dose oral pharmacokinetic study of rubraxanthone in mice; assay type: in vivo; details: mouse, plasma, 700 mg/kg
Method in brief: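 Mice (7–8 weeks, 20 ± 5 g) were given a fresh suspension in virgin coconut oil orally. Under isoflurane, mandibular-vein blood was taken from six mice per time point over 0–24 h into lithium heparin, and plasma was stored at −80 °C. Plasma was extracted by acetonitrile precipitation with α-mangostin internal standard and read by UHPLC-DAD (0.128–5 µg/mL calibration). Non-compartmental analysis used trapezoidal AUC and Ke from log-linear regression of the last four points (3–5.5 h), reported as mean ± SD.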

## COc1c(O)cc2oc3cc(O)cc(O)c3c(=O)c2c1C/C=C(\C)CCC=C(C)C [rubraxanthone, 1,3,6,trihydroxy-8-geranyl-7-methoxy xanthone]
[1]; HC sample (3.750 μg/mL)
  freeze–thaw stability, % diff: 5.9%
[1]; MC sample (2.067 μg/mL)
  freeze–thaw stability, % diff: 0.49%
[1]; plasma kept at ambient temperature for 24 h before or after extraction vs plasma kept at -20 °C, MC and HC samples
  post-preparative and plasma stability: stable
[2]
  CL/F: 18.7 mL/min/kg
  Tmax: 1.5 ± 0.99 h
  half-life: 6.72 ± 1.29 h
  k el: 2.78e-05 s⁻¹
